{"source": "PubChem BioAssay AID624467", "about": "(The Scripps Research Institute Molecular Screening Center, 2012)", "note": "Among all 360,000 compounds or so, about 3,600 (1%) were called active. For the sample, actives were picked, then their nearest neighbours and some compounds at random. Values without a mark were called inactive.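 The calls were made as follows: active = activation above the mean activation of all test compounds in the run plus 3 SD (cut at about 38% in these data); inactive = the rest.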", "data": [{"target": "Trace amine-associated receptor 1 (Homo sapiens) (UniProt Q96RJ0)", "sequence (Q96RJ0 whole entry, looked up)": "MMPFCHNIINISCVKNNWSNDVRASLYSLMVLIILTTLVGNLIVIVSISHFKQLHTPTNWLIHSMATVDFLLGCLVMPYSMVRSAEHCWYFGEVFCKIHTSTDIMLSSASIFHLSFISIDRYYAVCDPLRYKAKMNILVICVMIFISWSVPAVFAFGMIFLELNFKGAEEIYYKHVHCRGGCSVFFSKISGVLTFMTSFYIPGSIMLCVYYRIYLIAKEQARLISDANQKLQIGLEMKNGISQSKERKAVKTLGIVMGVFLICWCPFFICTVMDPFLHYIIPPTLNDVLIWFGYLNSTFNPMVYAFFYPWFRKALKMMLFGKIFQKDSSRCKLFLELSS", "experiment": "human TAAR1 agonists, primary screen, Fluo-8 calcium fluorescence, CHO RD-HGA16 cells (AID 624467)", "details": "CHO RD-HGA16 TAAR1, Fluo-8 calcium fluorescence; at 3 µM; hits give high values; vehicle wells 0%, saturating PEA agonist 100%", "how_it_was_run": "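test system = CHO RD-HGA16 cells carrying human TAAR1 plus Gα16 | schedule = 17-24 h seeding, 75 min 37 °C dye, 30 min RT | compound dosing = 3 µM single concentration | control set = DMSO and PEA EC100 | replicates = n 1 | signal = Fluo-8 fluorescence, 5 s baseline then 140 s kinetic read | measure = percent activation vs PEA EC100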", "values": [{"smiles": "CCN(CC)CCN(C(=O)c1ccc(N2C(=O)CCC2=O)cc1)c1nc2cc3c(cc2s1)OCO3", "activation": "2.36%"}, {"smiles": "O=C(Nc1c(Cl)c(C2CC2)nn1-c1ccccc1)C(Cl)(Cl)Cl", "activation": "1.51%"}, {"smiles": "O=C(CC1NCCc2ccccc21)Nc1cccc(Cl)c1", "note": "(stereo not given)", "activation": "9.23%"}, {"smiles": "O=C(N[C@H](Cc1ccccc1)C(=O)N1CCCN(Cc2cccs2)CC1)[C@H]1O[C@@H](n2ccc(=O)[nH]c2=O)[C@H](O)[C@@H]1O", "activation": "0.87%"}, {"smiles": "CC1CCN(C(=O)c2ncn3c2C(=O)N[C@@H](C)C3)CC1", "activation": "0.53%"}, {"smiles": "Cn1c(=O)c(=O)n(C)c2cc(S(=O)(=O)NCCc3ccccc3)ccc21", "activation": "82.3% (active)"}, {"smiles": "Cc1ccc(N2C(=O)CC(NCc3ccc4c(c3)OCO4)C2=O)cc1Cl", "note": "(stereo not given)", "activation": "1.12%"}, {"smiles": "COc1cc(NC(=O)CN2C(=O)NC(C)(c3ccc(OC(F)F)cc3)C2=O)cc(OC)c1OC", "note": "(stereo not given)", "activation": "5.76%"}, {"smiles": "CCCc1cc(C(=O)Nc2ccc(Cl)cn2)cs1", "activation": "0.75%"}, {"smiles": "COc1ccc(-c2ccc3c(n2)CCCN3S(=O)(=O)c2ccc(C)cc2)cc1", "activation": "1.61%"}, {"smiles": "COc1ccc2cc(-c3[nH]ncc3CNCCn3nc(C)cc3C)ccc2c1", "activation": "44% (active)"}, {"smiles": "CCOC(CNC(=O)C(=O)NCC(c1ccco1)N1CCN(c2ccc(OC)cc2)CC1)OCC", "note": "(stereo not given)", "activation": "3.05%"}, {"smiles": "COc1ccc(-n2c(-c3ccc(Cl)cc3)n[nH]c2=S)c(OC)c1", "activation": "1%"}, {"smiles": "CCc1ccc2oc(-c3ccc(N)cc3)nc2c1", "activation": "11.3%"}, {"smiles": "CC(C)(C)CC(=O)Nc1nc(C(N)Cc2ccc(C(F)(F)F)cc2)cs1", "note": "(stereo not given)", "activation": "63.4% (active)"}, {"smiles": "OC(COc1ccccc1)CN1CCN(c2cccc(Cl)c2)CC1", "note": "(stereo not given)", "activation": "4.5%"}, {"smiles": "CCOC(=O)C1CCN(S(=O)(=O)c2ccc3c(c2)N(C(C)=O)CCO3)CC1", "activation": "-0.05%"}, {"smiles": "CN(C)S(=O)(=O)N1CCC(Oc2cccc(C(=O)NCCCC3CCCC3)c2)CC1", "activation": "11.3%"}, {"smiles": "CSc1ccc(CCNC(=O)C2CCN(c3nnc(-n4cccc4)s3)CC2)cc1", "activation": "-0.88%"}, {"smiles": "CCOC(=O)c1csc(NC(=O)Nc2cccc(OC)c2)n1", "activation": "14.4%"}, {"smiles": "CC(=O)C1=C(C)N(Cc2ccc(Cl)cc2)C(=S)NC1c1ccc(F)cc1", "note": "(stereo not given)", "activation": "-0.39%"}, {"smiles": "O=C(NCCCN1CCOCC1)c1cn(-c2ccccc2)nc1-c1ccc(F)cc1", "activation": "3.53%"}, {"smiles": "NC1=NC(c2ccc([N+](=O)[O-])cc2)N(c2ccc(F)cc2)C(N)=N1", "note": "(stereo not given)", "activation": "2.32%"}, {"smiles": "Oc1ccc2ccc3cccc[n+]3c2c1", "activation": "152% (active)"}, {"smiles": "CC(C)(C)NC(=O)c1cccc(NC(=O)Cc2ccc(Br)cc2)c1", "activation": "2.23%"}, {"smiles": "COC(=O)C1=C(C)N(Cc2ccc(C(F)(F)F)cc2)C(=NCc2ccccc2)NC1c1ccccc1C(F)(F)F", "note": "(stereo not given)", "activation": "5.43%"}, {"smiles": "O=C(N/N=C/c1cc(Cl)cc([N+](=O)[O-])c1O)C(O)(c1ccccc1)c1ccccc1", "activation": "42.4% (active)"}, {"smiles": "COC(=O)c1ccc(CN2C(=O)[C@]3(OCCC=C[C@H]3C)c3c(Br)cccc32)cc1", "activation": "2.59%"}, {"smiles": "CCCNC(=O)C1(C)CCN(Cc2ccc(Cl)c(Cl)c2)C1", "note": "(stereo not given)", "activation": "1.99%"}, {"smiles": "CCOC(=O)c1cc(-c2ccc(Cl)s2)nc2c1c(C)nn2C", "activation": "12.8%"}, {"smiles": "O=c1c2cc(Br)ccc2nc(-c2cccc(Cl)c2)n1O", "activation": "51.9% (active)"}, {"smiles": "O=C(Nc1cccc(NC(=O)c2ccc(Br)cc2)c1)c1ccccc1", "activation": "63.2% (active)"}, {"smiles": "O=C(/C=C/c1ccco1)NC(=S)N1CCCCC1", "activation": "1.82%"}, {"smiles": "CC(C)c1ccc(NC(=O)Cn2ncc3ccccc32)cc1", "activation": "1.09%"}, {"smiles": "O=S(=O)(c1cccs1)N1CCc2ccccc2C1", "activation": "13%"}, {"smiles": "CC/C(=C(/c1ccccc1)c1ccc(OCC[N+](C)(C)C)cc1)c1ccccc1", "activation": "13.5%"}, {"smiles": "CCOc1ccc(Cn2nnc(C(=O)Nc3ccc(OC)cc3OC)c2N)cc1", "activation": "42.5% (active)"}, {"smiles": "COc1ccc(N(C(=O)CNC(=O)c2ccco2)C(C(=O)NCC2CCCO2)c2ccccc2)cc1Cl", "note": "(stereo not given)", "activation": "14%"}, {"smiles": "COc1ccc(-c2nc3n(c(=O)c2C#N)CCS3)c(OC)c1", "activation": "1.68%"}, {"smiles": "O=C(NCCCN1CCCCC1)c1ccc2c(c1)NC(=O)C(N1CCOCC1)S2", "note": "(stereo not given)", "activation": "3.95%"}, {"smiles": "O=C(CCC1CCCN(Cc2ccc(O)c(Cl)c2)C1)NCc1ccccc1F", "note": "(stereo not given)", "activation": "5.41%"}, {"smiles": "Fc1ccc(-n2c(Cc3ccccc3)nnc2SCc2nc(-c3ccc(Cl)cc3)no2)cc1", "activation": "2.7%"}, {"smiles": "COC(=O)[C@@H](Cc1ccccc1)NC(=O)NCCc1ccccc1", "activation": "-0.6%"}, {"smiles": "COC(=O)C1=C(C)N(Cc2ccccc2C(F)(F)F)C(=NCC2CC2)NC1c1cccc(Cl)c1", "note": "(stereo not given)", "activation": "26.6%"}, {"smiles": "Cc1cc(O)ccc1-c1cc(C(=O)NCc2cc(C(F)(F)F)cc(C(F)(F)F)c2)[nH]n1", "activation": "39.9% (active)"}]}]}
